# Test results published in ChEMBL document CHEMBL2169822, “Discovery and optimization of 1,3,4-trisubstituted-pyrazolone derivatives as novel, potent, and nonsteroidal farnesoid X receptor (FXR) selective antagonists” (J Med Chem, 2012).
# The source made the active and inactive calls. The rule behind the calls is not given here.
# Assays:
# [1] = Agonist activity at GST tagged human recombinant FXRalphaLBD expressed in Escherichia coli BL21 cells assessed as SRC-1 co-activator association at 40 uM after 30 mins by HTRF assay; assay type: functional
# Method in brief: (§1)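 HTRF coactivator recruitment: 10 nM GST-human FXRαLBD (residues 238–473, E. coli BL21(DE3)), 0.83 nM anti-GST-Eu cryptate, 100 nM biotin-SRC1 peptide, 41.75 nM SA/XL665. Buffer was 50 mM Hepes pH 7.0, 125 mM KF, 0.125% CHAPS, 0.05% dry milk. Compound alone or with CDCA, 30 min at room temperature. Signal was 1000×(668/620 nm). Primary screen at 40 μM; IC50 as mean ± SE, three experiments.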
# [2] = Antagonist activity at GST-tagged human recombinant FXRalphaLBD expressed in Escherichia coli BL21 cells assessed as inhibition of CDCA-induced SRC-1 co-activator association at 40 uM by HTRF assay; assay type: functional; method in brief: as §1
# [3] = (§2) Antagonist activity at GST-tagged human recombinant FXRalphaLBD expressed in Escherichia coli BL21 cells assessed as inhibition of CDCA-induced SRC-1 co-activator association by HTRF assay; assay type: functional; method in brief: as §1
# [4] = test system: HEK-293T; test: Agonist activity at FXRalpha/RXRalpha expressed in HEK293T cells co-expressing GAL4 DBD after 18 hrs by luciferase based transactivation assay; assay type: functional, cell-based; settings: Homo sapiens
# Method in brief: (§3)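 FXR transactivation in HEK293T cells transiently transfected with pcDNA3.1-FXRα, pcDNA3.1-RXRα, pGL3-FXRE-Luc and pRL-SV40 Renilla vector. Medium was replaced 6 h after transfection with medium holding compound at varied concentrations, with or without 20 μM CDCA, for 18 h. Read-out was dual-luciferase. Three independent experiments.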
# [5] = test system: BL21; test: as §2; assay type: functional; method in brief: as §1
# [6] = test system: Mus musculus; test: Reduction of hepatic triglyceride level in cholesterol-fed C57BL/6 mouse at 100 mg/kg, po after 10 days; assay type: functional; set-up: scale not given: the % may be the effect or the level left
# Method in brief: (§4)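 Male C57BL/6 mice, 8–12 weeks old, were randomized into five groups of nine. Control mice had ground chow; the other groups had chow with 2% cholesterol. Compound (50 or 100 mg/kg) or reference (100 mg/kg) was suspended in 0.5% CMC-Na and given by oral gavage; control and vehicle mice got 0.5% CMC-Na. Serum and hepatic triglyceride and total cholesterol were measured.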
# [7] = test system: HEK-293T; test: Antagonist activity at FXRalpha/RXRalpha expressed in HEK293T cells co-expressing GAL4 DBD assessed as inhibition of CDCA-induced transactivation at 50 uM after 18 hrs by luciferase reporter gene assay; assay type: functional, cell-based; settings: Homo sapiens; method in brief: as §3
# [8] = test system: Mus musculus; test: Reduction of hepatic cholesterol level in cholesterol-fed C57BL/6 mouse at 100 mg/kg, po after 10 days; assay type: functional; set-up: scale not given: the % may be the effect or the level left; method in brief: as §4
# [9] = test system: Mus musculus; test: Reduction of serum triglyceride level in cholesterol-fed C57BL/6 mouse at 100 mg/kg, po after 10 days; assay type: functional; set-up: scale not given: the % may be the effect or the level left; method in brief: as §4
# [10] = Agonist activity at GST tagged human recombinant FXRalphaLBD expressed in Escherichia coli BL21 cells assessed as SRC-1 co-activator association after 30 mins by HTRF assay; assay type: functional; settings: BL21, 0.5 h
# Method in brief: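 Human FXRα LBD (residues 238–473) expressed as GST fusion in E. coli BL21(DE3) (IPTG 0.2 mM, 20 °C 6 h), purified on glutathione resin then Superdex 75. 10 nM GST-FXRαLBD incubated with 0.83 nM anti-GST-Eu cryptate, 100 nM biotin-SRC1 peptide and 41.75 nM SA/XL665 in 50 mM Hepes pH 7.0, 125 mM KF, 0.125% CHAPS, 0.05% dry milk, 30 min room temperature. Signal read as 1000×(668/620 nm). Primary screen at 40 μM.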
SMILES,Activity [1] [%],inhibition at 40 µM [2] [%],further results
CCOc1ccc(/C=C2\C(=O)N(c3ccc(C(F)(F)F)cc3)N=C2C)cc1OC,<5,9.5,
CCOc1ccc(/C=C2\C(=O)N(c3cccc(C(F)(F)F)c3)N=C2C)cc1OC,<5,< 5,
CC1=NN(c2cccc([N+](=O)[O-])c2)C(=O)/C1=C\c1ccc(C)s1,<5,< 5,
COc1cc(/C=C2\C(=O)N(c3cccc(C(=O)O)c3)N=C2C)ccc1OCc1ccccc1,<5,57.5,IC50 [3]: 33.8 µM; Activity [4]: inactive
CCCCCOc1ccc(/C=C2\C(=O)N(c3cccc(C(=O)O)c3)N=C2C)cc1OC,<5,55.4,IC50 [3]: 39.2 µM; Activity [4]: inactive
CCOc1ccc(/C=C2\C(=O)N(c3c(F)c(F)c(F)c(F)c3F)N=C2C)cc1OC,<5,43.6,IC50 [3]: 82.2 µM; Activity [4]: inactive
CCOc1ccc(/C=C2\C(=O)N(c3cccc(C(=O)O)c3)N=C2C)cc1OC,9,48.5,IC50 [3]: 69 µM
CCOC(=O)c1cccc(N2N=C(C)/C(=C/c3ccc(OCC)c(OC)c3)C2=O)c1,<5,9.4,
CCOc1ccc(/C=C2\C(=O)N(c3cc(C(F)(F)F)cc(C(F)(F)F)c3)N=C2C)cc1OC,<5,< 5,
C/C=C1\C(=O)C[C@H]2[C@@H]3CCC4=CC(=O)CC[C@]4(C)[C@H]3CC[C@]12C [GUGGULSTERONE],,,inhibition [5]: Dose-dependent effect; IC50 [3]: 89.4 µM; Activity [6]: 45.1%; inhibition [7]: Active; Activity [8]: 26.3%; Activity [9]: 53.7%
CCOc1ccc(/C=C2\C(=O)N(c3ccc([N+](=O)[O-])cc3)N=C2C)cc1OC,12.7,14.8,
CC1=NN(c2ccc([N+](=O)[O-])cc2)C(=O)/C1=C(/C)c1ccc(Cl)cc1,<5,16.8,
CC1=NN(c2cccc(C(=O)O)c2)C(=O)/C1=C\C=C\c1ccccc1,<5,32.1,
CCOc1ccc(/C=C2\C(=O)N(c3cccc([N+](=O)[O-])c3)N=C2C)cc1OC,29.2,< 5,
CC1=NN(c2cccc(C(=O)O)c2)C(=O)/C1=C\c1ccc(O)c(O)c1,<5,17.4,
COc1cc(/C=C2\C(=O)N(c3cccc([N+](=O)[O-])c3)N=C2C(C)C)ccc1O,<5,26.4,
CCOc1ccc(/C=C2\C(=O)N(c3ccccc3F)N=C2C)cc1OC,<5,5.5,
CCOc1ccc(/C=C2\C(=O)N(c3ccc(Cl)c(Cl)c3)N=C2C)cc1OC,<5,7.3,
CCOc1ccc(/C=C2\C(=O)N(c3cc(Cl)cc(Cl)c3)N=C2C)cc1OC,<5,< 5,
COc1cc(/C=C2\C(=O)N(c3cccc(C(=O)O)c3)N=C2C)ccc1O,6.4,< 5,
COc1cc(/C=C2\C(=O)N(c3cccc(C(=O)OC(C)C)c3)N=C2C)ccc1O,<5,29.9,
COc1ccc(/C=C2\C(=O)N(c3cccc([N+](=O)[O-])c3)N=C2C)c2ccccc12,<5,22.7,
CC1=NN(c2ccccc2)C(=O)/C1=C\c1ccccc1,<5,23.1,
COc1cc(/C=C2\C(=O)N(c3cccc(C(=O)O)c3)N=C2C)ccc1OC(C)C,<5,< 5,
CCOc1ccc(/C=C2\C(=O)N(c3ccc(C(C)C)cc3)N=C2C)cc1OC,<5,7.7,
C[C@H](CCC(=O)O)[C@H]1CC[C@H]2[C@@H]3[C@H](O)C[C@@H]4C[C@H](O)CC[C@]4(C)[C@H]3CC[C@]12C [CHENODIOL],,,EC50 [10]: 12.5 µM
CC1=NN(c2ccccc2)C(=O)/C1=C\c1ccc(Br)cc1,<5,72.6,IC50 [3]: 9.93 µM; Activity [4]: inactive
